# According to ChEMBL document CHEMBL1126266, “Dopaminergic and serotonergic activities of imidazoquinolinones and related compounds” (J Med Chem, 1992):
# Key:
# [1] = Dose required to reduce neuronal firing of DA cells by 50%; format: functional
# Method in brief: (§1)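 Male Sprague-Dawley rats (280-330 g) anesthetized with chloral hydrate 400 mg/kg ip. Extracellular recording from substantia nigra pars compacta neurons (action potential >2.5 ms), site verified histologically. Drug in distilled water given iv via femoral vein. Firing rate measured by integrated ratemeter.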
# [2] = biological target: T1, D(2) dopamine receptor (Rattus norvegicus, UniProt P61169); test: Compound was evaluated for its ability to displace [3H]raclopride from dopamine receptor D2 in rat striatal homogenates
# Method in brief: (§2)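 Rat striatal homogenate (1:300) incubated with [3H]raclopride (80 Ci/mmol) 1 h at room temperature. Filtered over PEI-pretreated filters, rinsed with 50 mM Tris pH 7.4, counted by liquid scintillation. Nonspecific binding with 1 μM haloperidol. IC50 by log-probit analysis from at least four concentrations in triplicate; Ki calculated from IC50.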
# [3] = test system: Rattus norvegicus; test: Percent change in DOPA levels in rat brain following 1 mg/kg administration.; format: functional
# Method in brief: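 Upjohn CF-1 rats given drug or vehicle sc. Fifteen minutes later, m-hydroxybenzylhydrazine 100 mg/kg ip was given as decarboxylase inhibitor. Control and test groups (n = 6 each) compared by unpaired t test.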
# [4] = test system: Rattus norvegicus; test: Percent change in 5-HTP levels in rat brain following 1 mg/kg administration.
# [5] = biological target: T1, D(2) dopamine receptor; test: Ability to displace [3H]raclopride from dopamine receptor D2 in rat striatal homogenates.; method in brief: as §2
# [6] = biological target: T2, 5-hydroxytryptamine receptor 1A (Homo sapiens) (UniProt P08908); test: Dose required to reduce neuronal firing of 5-HT1A cells by 50%; format: functional
# T2 sequence (whole entry): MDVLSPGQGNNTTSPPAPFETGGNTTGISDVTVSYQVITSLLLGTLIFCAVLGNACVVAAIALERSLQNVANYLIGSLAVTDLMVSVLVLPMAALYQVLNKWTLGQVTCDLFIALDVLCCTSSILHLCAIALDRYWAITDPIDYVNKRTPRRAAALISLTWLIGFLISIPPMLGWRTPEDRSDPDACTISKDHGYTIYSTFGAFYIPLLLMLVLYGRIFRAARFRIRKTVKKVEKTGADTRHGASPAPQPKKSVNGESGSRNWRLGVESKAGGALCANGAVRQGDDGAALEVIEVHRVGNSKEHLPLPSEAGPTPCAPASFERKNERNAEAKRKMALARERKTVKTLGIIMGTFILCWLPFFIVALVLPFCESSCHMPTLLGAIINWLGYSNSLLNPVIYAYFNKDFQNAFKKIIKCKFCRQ
# Method in brief: (§3)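 Male Sprague-Dawley rats (280-330 g) under chloral hydrate 400 mg/kg ip. Extracellular recording from dorsal raphe neurons (biphasic spikes, about 0.8–2.5 spikes/s), location confirmed by dye deposit. Drug in distilled water given iv via femoral vein.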
# [7] = biological target: T1, D(2) dopamine receptor; test: Compound was evaluated for its ability to displace [3H]raclopride from Dopamine receptor D2 in rat striatal homogenates; method in brief: as §2
# [8] = organism: Rattus norvegicus; test: Dose required to reduce neuronal firing of serotonergic cells by 50%; format: functional; method in brief: as §3
# [9] = organism: Rattus norvegicus; test: Dose required to reduce neuronal firing of dopaminergic cells by 50%; format: functional; method in brief: as §1
# T1 sequence (P61169 whole entry): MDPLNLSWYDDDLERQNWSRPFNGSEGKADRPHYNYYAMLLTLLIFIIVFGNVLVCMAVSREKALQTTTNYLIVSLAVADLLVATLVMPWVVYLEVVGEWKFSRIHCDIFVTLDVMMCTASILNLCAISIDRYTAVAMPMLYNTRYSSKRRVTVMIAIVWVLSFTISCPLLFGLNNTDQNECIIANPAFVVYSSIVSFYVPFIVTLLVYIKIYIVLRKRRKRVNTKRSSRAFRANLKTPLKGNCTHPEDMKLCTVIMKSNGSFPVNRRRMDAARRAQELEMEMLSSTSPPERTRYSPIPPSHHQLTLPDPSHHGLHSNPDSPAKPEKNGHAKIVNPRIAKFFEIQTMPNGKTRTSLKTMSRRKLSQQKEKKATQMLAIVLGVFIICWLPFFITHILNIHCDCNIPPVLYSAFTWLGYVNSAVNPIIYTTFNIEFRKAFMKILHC
SMILES,Change [3],Change [4],Ki [5],also measured
CCCN(CCC)[C@H]1Cc2cccc3nc(O)n(c23)C1.Cl,0.3%,6.4%,,ED50 [1]: > 1 mg/kg; Ki [2]: > 1000 nM
CCCCN(CCC)C1Cc2cccc3nc(O)n(c23)C1 (stereo not drawn),,,167 nM,
CCCN(CCC)C1Cc2cccc3nc(SC)n(c23)C1 (stereo not drawn),,,> 1000 nM,
CCCN(CCC)C1Cc2cccc3c2N(CC3)C1.O=C(O)/C=C/C(=O)O (stereo not drawn),-33%,-13%,> 1000 nM,
CCCN(CCC)C1Cc2cccc3c2N(C1)C(=O)CO3.O=C(O)/C=C/C(=O)O (stereo not drawn),-18%,-12%,,
CCCN(CCC)C1Cc2cccc3c2N(C1)C(=O)C3=O (stereo not drawn),-46%,-7%,> 1000 nM,
CCCN(CCC)C1Cc2cccc3c2N(CC(=O)N3)C1.Cl (stereo not drawn),-52%,16%,30 nM,ED50 [1]: 0.039 mg/kg
CCCCNC1Cc2cccc3[nH]c(=O)n(c23)C1 (stereo not drawn),,,,Ki [2]: > 10000 nM
CCCN(CCC)C1Cc2cccc3c2n(c(=O)n3C)C1 (stereo not drawn),,,,Ki [2]: 924 nM
CCCN(CCC)C1Cc2cccc3nc(S)n(c23)C1 (stereo not drawn),-38%,-7%,40 nM,
CCCN(CCC)C1Cc2cccc3c2N(CCC3)C1 (stereo not drawn),,,35 nM,
CCCN(CCC)C1Cc2cccc3nc(O)n(c23)C1.Cl (stereo not drawn),-34%,12%,207 nM,ED50 [1]: 0.005 mg/kg; ED50 [6]: 0.34 mg/kg
CCCN(CCC)C1Cc2cccc3nc(C)n(c23)C1 (stereo not drawn),,,,Ki [7]: > 1000 nM
CCCN(Cc1ccccc1)C1Cc2cccc3[nH]c(=O)n(c23)C1 (stereo not drawn),,,1910 nM,
CCCN(CCC)C1Cc2cccc3c2N(C1)C(=O)C3 (stereo not drawn),-53%,-11%,1080 nM,
NC1Cc2cccc3nc(O)n(c23)C1 (stereo not drawn),,,> 10000 nM,
Br.CCCN(CCC)[C@@H]1Cc2cccc3nc(O)n(c23)C1,-50%,-1.2%,,ED50 [8]: 0.107 mg/kg; Ki [2]: 68 nM; ED50 [9]: 0.0014 mg/kg

SMILES,Change [3],Change [4],Ki [5],also measured
CCCN(CCC)C1Cc2cccc3[nH]c(=O)c(=O)n(c23)C1.Cl (stereo not drawn),-37%,6%,150 nM,ED50 [1]: 0.088 mg/kg
CCCN(CCC)C1Cc2cccc3ccc(=O)n(c23)C1 (stereo not drawn),-40%,-18%,315 nM,
C=CCN(CC=C)C1Cc2cccc3nc(O)n(c23)C1 (stereo not drawn),,,> 10000 nM,
CN1CCc2cccc3c2[C@H]1Cc1ccc(O)c(O)c1-3 [APOMORPHINE],-55%,4%,,
CCCN(CCC)C1Cc2cccc3oc(=O)n(c23)C1 (stereo not drawn),-27%,-6%,899 nM,
CCCN(CCC)C1Cc2cccc3ncn(c23)C1 (stereo not drawn),-12%,-7%,> 1000 nM,ED50 [1]: 0.219 mg/kg
CN(C)C1Cc2cccc3nc(O)n(c23)C1 (stereo not drawn),,,> 10000 nM,
Oc1nc2cccc3c2n1CC(NCC1CC1)C3 (stereo not drawn),,,4000 nM,
CCCCN(CCCC)C1Cc2cccc3nc(O)n(c23)C1 (stereo not drawn),,,> 10000 nM,
CCCN(CCC)C1Cc2cccc3ccn(c23)C1.O=C(O)/C=C/C(=O)O (stereo not drawn),-29%,-14%,210 nM,ED50 [1]: 0.083 mg/kg
CCCNC1Cc2cccc3nc(O)n(c23)C1.Cl (stereo not drawn),,,1040 nM,ED50 [1]: 0.036 mg/kg; ED50 [6]: 0.65 mg/kg
CCCN(CCC)C1Cc2cccc3c2N(C1)C(=O)CN3 (stereo not drawn),-37%,-32%,80 nM,
Oc1nc2cccc3c2n1CC(N(CC1CC1)CC1CC1)C3 (stereo not drawn),,,7730 nM,
CCCN(CCC)C1Cc2cccc3c2N(C1)C(=O)CC3 (stereo not drawn),-41%,-48%,83 nM,
CCCN(CCC)C1Cc2cccc3c2N(C1)C(=O)OC3.Cl (stereo not drawn),-36%,-13%,292 nM,
C=CCNC1Cc2cccc3nc(O)n(c23)C1 (stereo not drawn),,,363 nM,
CCCN(CCC)C1Cc2cccc3c2N(C1)C(=O)NC3 (stereo not drawn),-13%,-45%,> 1000 nM,ED50 [1]: 0.212 mg/kg; ED50 [6]: 0.0034 mg/kg
